Active and inactive are the calls of the source. The calls are words filed in the database; no cut-off is given here.
Key:
[1] = Inhibition of interaction of RNA polymerase beta' subunit CH-region and region 2.2 of RNA polymerase sigma factor RpoD/RNA polymerase sigma factor sigA (unknown origin) at 15 uM […] followed by incubation at room temperature for 1 hr by ELISA method
Escherichia coli [2] = experiment: Growth inhibition of Escherichia coli DH5[alpha] at 200 uM incubated for 16 hrs; assay type: functional; settings: for inhibition of growth at 200 µM: read-out: GI
Summary of the method: (§1)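 E. coli DH5α grown at 37 °C in LB with shaking to OD600 0.6–0.7, then added to wells holding compound diluted from a 50 mM DMSO stock. Plates shaken at 37 °C, with OD600 read every 10 min over 16 h against an LB blank. Growth inhibition expressed as % of the no-inhibitor control.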

Bacillus subtilis [3] = experiment: Growth inhibition of Bacillus subtilis 168 at 200 uM incubated for 16 hrs; assay type: functional; settings: for inhibition of growth at 200 µM: Bacillus subtilis, 168, 16 h, read-out: GI
Bacillus subtilis [4] = experiment: Growth inhibition of Bacillus subtilis 168 assessed as effect on exponential phase of bacterial growth at 200 uM incubated for 16 hrs; assay type: functional; settings: Bacillus subtilis, 168, 16 h; read-out: GI
Escherichia coli [5] = experiment: Growth inhibition of Escherichia coli DH5[alpha] assessed as effect on exponential phase of bacterial growth at 200 uM incubated for 16 hrs; assay type: functional; settings: read-out: GI; summary of the method: as §1
[6] = Inhibition of interaction of RNA polymerase beta' subunit CH-region and region 2.2 of RNA polymerase sigma factor RpoD/RNA polymerase sigma factor sigA (unknown origin) pre-incubated at 37 degC for 15 mins with enzyme followed by incubation at room temperature for 1 hr by ELISA method
Bacillus subtilis [7] = experiment: Growth inhibition of Bacillus subtilis 168 incubated for 16 hrs; assay type: functional
Escherichia coli [8] = experiment: Growth inhibition of Escherichia coli DH5[alpha] incubated for 16 hrs; assay type: functional; summary of the method: as §1
Staphylococcus aureus = experiment: Growth inhibition of Staphylococcus aureus at 200 uM incubated for 16 hrs; assay type: functional; settings: read-out: GI

## COc1cc(OC)c2c(-c3ccc(Br)cc3)c[nH]c2c1C(=O)Nc1ccccc1
[1]
  inhibition: 49%
Escherichia coli [2]
  inhibition of growth at 200 µM: 13%
Bacillus subtilis [3]
  inhibition of growth at 200 µM: 7%

## COc1cc(OC)c2c(-c3ccc(Cl)cc3)c(C(=O)N3CCOCC3)[nH]c2c1
[1]
  inhibition: inactive
Escherichia coli [2]
  inhibition of growth at 200 µM: 42%
Bacillus subtilis [3]
  growth inhibition (GI): inactive

## COc1cc(OC)c2c(C)c(C)[nH]c2c1C(=O)C(=O)N1CCOCC1
[1]
  inhibition: 7%
Escherichia coli [2]
  growth inhibition (GI): inactive
Bacillus subtilis [4]
  inhibition of growth at 200 µM: 42%

## CCOC(=O)CNC(=O)C(=O)c1[nH]c2cc(OC)cc(OC)c2c1-c1ccc(Cl)cc1
[1]
  inhibition: 42%
Escherichia coli [2]
  inhibition of growth at 200 µM: 53%
Bacillus subtilis [3]
  growth inhibition (GI): inactive

## COc1cc(OC)c2c(-c3ccc(Br)cc3)c[nH]c2c1C(=O)C(=O)NNc1ccccc1
[1]
  inhibition: 34%
Escherichia coli [2]
  inhibition of growth at 200 µM: 24%
Bacillus subtilis [3]
  inhibition of growth at 200 µM: 10%

## O=C(C(=O)N1CCN(Cc2ccccc2)CC1)c1c[nH]c2ccccc12
[1]
  inhibition: 21%
Escherichia coli [2]
  inhibition of growth at 200 µM: 6%
Bacillus subtilis [3]
  inhibition of growth at 200 µM: 70%

## COc1cc(OC)c2c(-c3ccc(Cl)cc3)c[nH]c2c1C(=O)Nc1ccc(C)cc1
Escherichia coli [2]
  inhibition of growth at 200 µM: 13%
Bacillus subtilis [3]
  inhibition of growth at 200 µM: 13%

## COc1cc(OC)c2c(-c3ccc(Cl)cc3)c[nH]c2c1C(=O)C(=O)NNc1ccccc1
[1]
  inhibition: 26%
Escherichia coli [2]
  inhibition of growth at 200 µM: 20%
Bacillus subtilis [3]
  growth inhibition (GI): inactive

## COc1cc(OC)c2c(-c3ccc(Br)cc3)c[nH]c2c1C(=O)C(=O)N1CCN(Cc2ccccc2)CC1
[1]
  inhibition: 8%
Escherichia coli [2]
  inhibition of growth at 200 µM: 6%
Bacillus subtilis [3]
  growth inhibition (GI): inactive

## COc1cc(OC)c2c(C)c(C(=O)C(=O)N3CCOCC3)[nH]c2c1
[1]
  inhibition: 33%
Escherichia coli [2]
  inhibition of growth at 200 µM: 2%
Bacillus subtilis [3]
  inhibition of growth at 200 µM: 2%

## COc1cc(OC)c2c(-c3ccc(Br)cc3)c[nH]c2c1C(=O)C(=O)Nc1ccc(C)cc1
Escherichia coli [2]
  inhibition of growth at 200 µM: 29%
Bacillus subtilis [3]
  growth inhibition (GI): inactive

## COc1cc(OC)c2c(-c3ccc(Br)cc3)c[nH]c2c1C(=O)C(=O)N1CCCCC1
[1]
  inhibition: 32%
Escherichia coli [2]
  inhibition of growth at 200 µM: 26%
Bacillus subtilis [3]
  inhibition of growth at 200 µM: 14%

## COc1cc(OC)c2c(C)c(C(=O)C(=O)N3CCN(Cc4ccccc4)CC3)[nH]c2c1
[1]
  inhibition: 46%
Escherichia coli [2]
  inhibition of growth at 200 µM: 16%
Bacillus subtilis [3]
  inhibition of growth at 200 µM: 7%

## COc1cc(OC)c2c(-c3ccc(Cl)cc3)c[nH]c2c1C(=O)C(=O)N1CCOCC1
[1]
  inhibition: inactive
Escherichia coli [5]
  inhibition of growth at 200 µM: 38%
Bacillus subtilis [3]
  growth inhibition (GI): inactive

## COc1cc(OC)c2c(C)c(C(=O)C(=O)N3CCCCC3)[nH]c2c1
[1]
  inhibition: 17%
Escherichia coli [2]
  growth inhibition (GI): inactive
Bacillus subtilis [3]
  growth inhibition (GI): inactive

## COc1cc(OC)c2c(-c3ccc(Cl)cc3)c(C(=O)C(=O)N3CCOCC3)[nH]c2c1
[1]
  inhibition: 27%
Escherichia coli [2]
  inhibition of growth at 200 µM: 37%
Bacillus subtilis [4]
  inhibition of growth at 200 µM: 37%

## COc1cc(OC)c2c(-c3ccc(Br)cc3)c[nH]c2c1C(=O)NNc1ccccc1
[1]
  inhibition: 44%
Escherichia coli [2]
  inhibition of growth at 200 µM: 23%
Bacillus subtilis [3]
  growth inhibition (GI): inactive

## COc1cc(OC)c2c(-c3ccc(Cl)cc3)c[nH]c2c1C(=O)C(=O)Nc1ccccc1
[1]
  inhibition: 23%
Escherichia coli [2]
  inhibition of growth at 200 µM: 23%
Bacillus subtilis [3]
  inhibition of growth at 200 µM: 26%

## O=C(C(=O)N1CCCCC1)c1c[nH]c2ccccc12
[1]
  inhibition: 37%
Escherichia coli [2]
  inhibition of growth at 200 µM: 9%
Bacillus subtilis [3]
  inhibition of growth at 200 µM: 12%

## COc1cc(OC)c2c(-c3ccc(Cl)cc3)c[nH]c2c1C(=O)C(=O)Nc1ccc(C)cc1
[1]
  inhibition: 37%
Escherichia coli [2]
  inhibition of growth at 200 µM: 20%
Bacillus subtilis [3]
  growth inhibition (GI): inactive

## COc1cc(OC)c2c(-c3ccc(Cl)cc3)c[nH]c2c1C(=O)NNc1ccccc1
[1]
  inhibition: 60%
Escherichia coli [2]
  inhibition of growth at 200 µM: 21%
Bacillus subtilis [3]
  growth inhibition (GI): inactive

## COc1cc(OC)c2c(C)c(C)[nH]c2c1C(=O)C(=O)N1CCCCC1
[1]
  inhibition: 39%
Escherichia coli [2]
  inhibition of growth at 200 µM: 24%
Bacillus subtilis [4]
  inhibition of growth at 200 µM: 57%

## O=C(C(=O)N1CCOCC1)c1c[nH]c2ccccc12
[1]
  inhibition: 39%
Escherichia coli [2]
  inhibition of growth at 200 µM: 4%
Bacillus subtilis [3]
  growth inhibition (GI): inactive

## COc1cc(OC)c2c(-c3ccc(Cl)cc3)c(C(=O)C(=O)N3CCCCC3)[nH]c2c1
[1]
  inhibition: inactive
Escherichia coli [2]
  inhibition of growth at 200 µM: 18%
Bacillus subtilis [3]
  growth inhibition (GI): inactive

## COc1cc(OC)c2c(-c3ccc(Br)cc3)c(C(=O)C(=O)N3CCCCC3)[nH]c2c1
[1]
  inhibition: 39%
Escherichia coli [2]
  inhibition of growth at 200 µM: 7%
Bacillus subtilis [3]
  inhibition of growth at 200 µM: 22%

## COc1cc(OC)c2c(-c3ccc(Br)cc3)c(C(=O)C(=O)N3CCCC3)[nH]c2c1
[1]
  inhibition: inactive
Escherichia coli [2]
  growth inhibition (GI): inactive
Bacillus subtilis [3]
  growth inhibition (GI): inactive

## COc1cc(OC)c2c(-c3ccc(Br)cc3)c(C(=O)C(=O)N3CCN(c4ccccn4)CC3)[nH]c2c1
[1]
  inhibition: 25%
Escherichia coli [2]
  inhibition of growth at 200 µM: 38%
Bacillus subtilis [3]
  inhibition of growth at 200 µM: 19%

## COc1cc(OC)c2c(-c3ccccc3)c(C(=O)C(=O)N3CCOCC3)oc2c1
[1]
  inhibition: 29%
Escherichia coli [2]
  inhibition of growth at 200 µM: 6%
Bacillus subtilis [4]
  inhibition of growth at 200 µM: 70%
[6]
  IC50: 71.6 µM
Bacillus subtilis [7]
  GI: >100 µM

## COc1cc(OC)c2c(-c3ccc(Br)cc3)c[nH]c2c1C(=O)C(=O)N1CCOCC1
Escherichia coli [8]
  GI: >100 µM
[1]
  inhibition: 31%
Escherichia coli [5]
  inhibition of growth at 200 µM: 59%
Bacillus subtilis [3]
  growth inhibition (GI): inactive
[6]
  IC50: 33.9 µM

## COc1cc(OC)c2c(-c3ccc(Cl)cc3)c[nH]c2c1C(=O)C(=O)N1CCCC1
[1]
  inhibition: inactive
Escherichia coli [2]
  inhibition of growth at 200 µM: 23%
Staphylococcus aureus
  inhibition of growth at 200 µM: 60%

## COc1cc(OC)c2c(C)c(C(=O)C(=O)N3CCN(C)CC3)[nH]c2c1
[1]
  inhibition: 44%
Escherichia coli [2]
  growth inhibition (GI): inactive
Bacillus subtilis [3]
  growth inhibition (GI): inactive

## COc1cc(OC)c2c(C)c(C(=O)C(=O)N3CCCC3)[nH]c2c1
[1]
  inhibition: 44%
Escherichia coli [2]
  growth inhibition (GI): inactive
Bacillus subtilis [3]
  growth inhibition (GI): inactive

## COc1cc(OC)c2c(-c3ccccc3)c(C(=O)C(=O)N3CCN(c4ccccn4)CC3)oc2c1
[1]
  inhibition: 41%
Escherichia coli [2]
  inhibition of growth at 200 µM: 10%
Bacillus subtilis [3]
  inhibition of growth at 200 µM: 3%

## COc1cc(OC)c2c(-c3ccc(Cl)cc3)c[nH]c2c1C(=O)C(=O)N1CCCCC1
[1]
  inhibition: inactive
Escherichia coli [2]
  growth inhibition (GI): inactive
Bacillus subtilis [3]
  growth inhibition (GI): inactive

## COc1cc(OC)c2c(-c3ccc(Br)cc3)c[nH]c2c1C(=O)Nc1ccc(C)cc1
Escherichia coli [2]
  inhibition of growth at 200 µM: 12%
Bacillus subtilis [3]
  inhibition of growth at 200 µM: 36%

## COc1cc(OC)c2c(-c3ccc(Br)cc3)c[nH]c2c1C(=O)C(=O)Nc1ccccc1
[1]
  inhibition: 34%
Escherichia coli [2]
  inhibition of growth at 200 µM: 33%
Bacillus subtilis [3]
  inhibition of growth at 200 µM: 36%

## O=C(C(=O)N1CCN(c2ccccn2)CC1)c1c[nH]c2ccccc12
[1]
  inhibition: 27%
Escherichia coli [2]
  inhibition of growth at 200 µM: 4%
Bacillus subtilis [3]
  inhibition of growth at 200 µM: 10%

## COc1cc(OC)c2c(C)c(C(=O)C(=O)N3CCN(c4ccccn4)CC3)[nH]c2c1
[1]
  inhibition: 48%
Escherichia coli [2]
  inhibition of growth at 200 µM: 38%
Bacillus subtilis [3]
  inhibition of growth at 200 µM: 14%

## COc1cc(OC)c2c(C)c(C)[nH]c2c1C(=O)C(=O)N1CCN(c2ccccn2)CC1
[1]
  inhibition: 27%
Escherichia coli [2]
  inhibition of growth at 200 µM: 13%
Bacillus subtilis [3]
  inhibition of growth at 200 µM: 12%

— ChEMBL document CHEMBL3399983, “Synthesis and biological activity of novel mono-indole and mono-benzofuran inhibitors of bacterial transcription initiation complex formation” (Bioorg Med Chem, 2015)
